Assay results published in ChEMBL document CHEMBL4052819 (2017).
Converted amounts (≈) assume the structure as drawn. The source made the active and inactive calls. The rule behind the calls is not given here. Non-standard residues stand in square brackets, D forms with d. Residues, ends and D or L forms follow the SMILES beside them. *: point of attachment. Decanoyl = CCCCCCCCCC(=O)*; Dab = NCC[C@H](N)C(=O)O

How the values were obtained:
Type in all cases: functional
Staphylococcus aureus [1] = assay: Antibiofilm activity against methicillin-resistant Staphylococcus aureus LAC established catheter-associated biofilm model at 20 times MIC after 72 hrs relative to control
Pseudomonas aeruginosa [2] = assay: Bactericidal activity against Pseudomonas aeruginosa ATCC 27853 after 60 mins in presence of LPS
Summary of the method: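 P. aeruginosa at ~10^6 CFU/mL in TSB with E. coli O111:B4 LPS (final 10, 25, 50 or 100 μg/mL), then compound at final 16 μg/mL. Incubated 37 °C, 200 rpm, 60 min; survivors counted on TSA. Three independent experiments, one replicate each.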

Klebsiella pneumoniae [3] = assay: Antibacterial activity against Klebsiella pneumoniae ATCC 13883 after 18 to 20 hrs by broth microdilution method
Staphylococcus aureus [4] = assay: Antibacterial activity against Staphylococcus aureus ATCC 29213 after 18 to 20 hrs in presence of 95% serum by broth microdilution method
Summary of the method: (§1)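 Same microdilution with human serum as medium: compound 2-fold diluted in 100% serum, mixed 1:1 with 90% serum holding ~1.5 × 10^5 CFU/mL, giving 95% serum and final 0.5–64 μg/mL. MIC read as no visible growth after incubation as for the broth test.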

Staphylococcus aureus [5] = assay: Bactericidal activity against Staphylococcus aureus ATCC 29213; conditions: read-out: MBC99.9
Summary of the method: (§2)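 MBC from MIC plates at end point: 50 μL from each well with no visible growth plated on tryptic soy agar and counted. MBC taken as lowest concentration giving ≥99.9% fall in viable count relative to initial inoculum. Three independent experiments, one replicate each.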

Escherichia coli [6] = assay: Antibacterial activity against Escherichia coli ATCC 25922 after 18 to 20 hrs by broth microdilution method
Summary of the method: (§3)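 Broth microdilution in tryptic soy broth: 2-fold dilutions mixed 1:1 with ~1.5 × 10^5 CFU/mL inoculum, final 0.5–32 μg/mL; 37 °C, 18–20 h. MIC taken as lowest concentration giving no visible growth. At least three independent experiments, one replicate each.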

Klebsiella pneumoniae [7] = assay: Bactericidal activity against Klebsiella pneumoniae ATCC 13883; conditions: read-out: MBC99.9; summary of the method: as §2
Acinetobacter baumannii [8] = assay: Antibacterial activity against Acinetobacter baumannii ATCC 19606 after 18 to 20 hrs by broth microdilution method; conditions: ATCC 19606 = CIP 70.34 = JCM 6841
Pseudomonas aeruginosa [9] = assay: Bactericidal activity against Pseudomonas aeruginosa ATCC 27853; conditions: read-out: MBC99.9; summary of the method: as §2
Pseudomonas aeruginosa [10] = assay: Antibacterial activity against Pseudomonas aeruginosa ATCC 27853 after 18 to 20 hrs by broth microdilution method; summary of the method: as §3
Staphylococcus aureus [11] = assay: Bactericidal activity against methicillin-resistant Staphylococcus aureus ATCC 43300; conditions: read-out: MBC99.9
Summary of the method: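 MBC taken at the end of the MIC test: 50 μL from each well without visible growth plated on tryptic soy agar. MBC = lowest concentration giving ≥99.9% reduction in viable cells relative to the initial inoculum. Three independent experiments, one replicate each.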

Enterococcus faecium [12] = assay: Antibacterial activity against Enterococcus faecium ATCC 19434 after 18 to 20 hrs by broth microdilution method; summary of the method: as §3
Staphylococcus aureus [13] = assay: Antibiofilm activity against methicillin-resistant Staphylococcus aureus LAC established catheter-associated biofilm model after 72 hrs
Staphylococcus aureus [14] = assay: Antibacterial activity against methicillin-resistant Staphylococcus aureus LAC
Staphylococcus aureus [15] = assay: Antibacterial activity against Staphylococcus aureus ATCC 29213 after 18 to 20 hrs by broth microdilution method; summary of the method: as §3
Staphylococcus aureus [16] = assay: Antibacterial activity against methicillin-resistant Staphylococcus aureus ATCC 43300 after 18 to 20 hrs by broth microdilution method
Summary of the method: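 Broth microdilution in tryptic soy broth: 2-fold dilutions mixed 1:1 with ~1.5 × 10^5 CFU/mL bacterial suspension in TSB, final 0.5–32 μg/mL, 37 °C for 18–20 h. MIC = lowest concentration with no visible growth. At least three independent experiments, one replicate each.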

Escherichia coli [17] = assay: Bactericidal activity against Escherichia coli ATCC 25922; conditions: read-out: MBC99.9; summary of the method: as §2
Acinetobacter baumannii [18] = assay: Bactericidal activity against Acinetobacter baumannii ATCC 19606; conditions: ATCC 19606 = CIP 70.34 = JCM 6841, read-out: MBC99.9; summary of the method: as §2
Enterococcus faecium [19] = assay: Bactericidal activity against Enterococcus faecium ATCC 19434; conditions: read-out: MBC99.9; summary of the method: as §2
Escherichia coli [20] = assay: Antibacterial activity against Escherichia coli ATCC 25922 after 18 to 20 hrs in presence of 95% serum by broth microdilution method; summary of the method: as §1

CCO/N=C(\C(=O)N[C@@H]1C(=O)N2C(C(=O)[O-])=C(Sc3nc(-c4cc[n+](C)cc4)cs3)CS[C@H]12)c1nsc(NP(=O)(O)O)n1
Activity (Staphylococcus aureus [1]): inactive

CCCCCCCCCC(=O)N[C@@H](CCN)C(=O)N[C@H](C(=O)N[C@@H](CCN)C(=O)N[C@H](Cc1ccccc1)C(=O)N[C@@H](CC(C)C)C(=O)N[C@@H](CCN)C(=O)N[C@@H](C(=O)N[C@@H](CC(C)C)C(=O)N[C@@H](CO)C(N)=O)C(C)C)[C@@H](C)CC (Decanoyl-[Dab]I[Dab][dF]L[Dab][dV]LS-NH2)
Activity (Pseudomonas aeruginosa [2]): inactive | MIC (Klebsiella pneumoniae [3]): 2 to 4 µg/mL (≈ 1.75 to 3.49 µM) | MIC (Staphylococcus aureus [4]): 16 µg/mL | MBC (Staphylococcus aureus [5]): 4 to 8 µg/mL (≈ 3.49 to 6.99 µM) | MIC (Escherichia coli [6]): 2 to 8 µg/mL (≈ 1.75 to 6.99 µM) | MBC (Klebsiella pneumoniae [7]): 4 to 8 µg/mL (≈ 3.49 to 6.99 µM) | MIC (Acinetobacter baumannii [8]): 0.5 to 2 µg/mL (≈ 0.437 to 1.75 µM) | MBC (Pseudomonas aeruginosa [9]): 2 to 4 µg/mL (≈ 1.75 to 3.49 µM) | MIC (Pseudomonas aeruginosa [10]): 1 to 2 µg/mL (≈ 0.874 to 1.75 µM) | MBC (Staphylococcus aureus [11]): 2 to 4 µg/mL (≈ 1.75 to 3.49 µM) | MIC (Enterococcus faecium [12]): 2 µg/mL (≈ 1.75 µM) | Activity (Staphylococcus aureus [13]): inactive | Activity (Staphylococcus aureus [14]): Active | MIC (Staphylococcus aureus [15]): 2 to 4 µg/mL (≈ 1.75 to 3.49 µM) | MIC (Staphylococcus aureus [16]): 2 to 4 µg/mL (≈ 1.75 to 3.49 µM) | MBC (Escherichia coli [17]): 8 µg/mL (≈ 6.99 µM) | MBC (Acinetobacter baumannii [18]): 0.5 to 2 µg/mL (≈ 0.437 to 1.75 µM) | MBC (Enterococcus faecium [19]): 2 to 4 µg/mL (≈ 1.75 to 3.49 µM) | MIC (Escherichia coli [20]): 32 µg/mL
